Measured values published in ChEMBL document CHEMBL1134563, “Synthesis, mechanism of action, and antiviral activity of a new series of covalent mechanism-based inhibitors of S-adenosyl-L-homocysteine hydrolase” (J Med Chem, 2001).
pEC50, pKi: −log10 of the molar value. ≈ marks a conversion by molar mass, not a printed value.

Key:
[1] = tested on: HeLa; test: Effective concentration required to inhibit Coxsackie virus B4-induced cytopathicity by 50% in HeLa cell lines; type: functional, cell-based; details: Homo sapiens
[2] = target: T1, Adenosylhomocysteinase (Homo sapiens, UniProt P23526); test: Inhibition of purified recombinant human placental S-adenosyl-homocysteine hydrolase
Procedure, shortened: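 Enzyme preincubated at 37 °C in assay buffer with inactivator (5-40 µM). Residual activity was read over time in the synthetic direction from the formation of [8-14C]-AdoHcy, using 10 µM [8-14C]-Ado, 5 mM D,L-Hcy, 20 mM potassium phosphate pH 7.5, 1 mg/mL BSA and 1 mM EDTA, 10 min at 37 °C. Reaction stopped with HCl; Ado/AdoHcy separated on Cellex P.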
Target sequence in this assay (P23526 whole entry): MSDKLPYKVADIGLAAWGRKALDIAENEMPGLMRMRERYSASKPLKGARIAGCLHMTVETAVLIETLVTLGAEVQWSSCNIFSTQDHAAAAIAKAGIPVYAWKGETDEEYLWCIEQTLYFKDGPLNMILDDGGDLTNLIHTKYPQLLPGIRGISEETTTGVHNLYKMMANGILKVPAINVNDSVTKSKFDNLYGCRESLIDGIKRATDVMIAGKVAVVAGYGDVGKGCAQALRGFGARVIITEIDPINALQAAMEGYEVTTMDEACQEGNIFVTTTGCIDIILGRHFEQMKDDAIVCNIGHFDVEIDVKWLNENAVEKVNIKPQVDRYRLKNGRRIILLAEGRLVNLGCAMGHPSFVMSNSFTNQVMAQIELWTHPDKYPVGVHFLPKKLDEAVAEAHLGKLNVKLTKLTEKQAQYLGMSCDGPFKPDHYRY

[3] = tested on: Vero; test: Effective concentration required to inhibit Junin virus-induced cytopathicity by 50% in Vero cell lines; type: functional, cell-based; details: Chlorocebus sabaeus
[4] = tested on: HEL; test: Minimum inhibitory concentration required to elicit microscopically visible cell morphology in HEL cell lines; type: functional; details: Homo sapiens
[5] = target: T1, Adenosylhomocysteinase
Target sequence in this assay (P23526 2-432 limits assumed): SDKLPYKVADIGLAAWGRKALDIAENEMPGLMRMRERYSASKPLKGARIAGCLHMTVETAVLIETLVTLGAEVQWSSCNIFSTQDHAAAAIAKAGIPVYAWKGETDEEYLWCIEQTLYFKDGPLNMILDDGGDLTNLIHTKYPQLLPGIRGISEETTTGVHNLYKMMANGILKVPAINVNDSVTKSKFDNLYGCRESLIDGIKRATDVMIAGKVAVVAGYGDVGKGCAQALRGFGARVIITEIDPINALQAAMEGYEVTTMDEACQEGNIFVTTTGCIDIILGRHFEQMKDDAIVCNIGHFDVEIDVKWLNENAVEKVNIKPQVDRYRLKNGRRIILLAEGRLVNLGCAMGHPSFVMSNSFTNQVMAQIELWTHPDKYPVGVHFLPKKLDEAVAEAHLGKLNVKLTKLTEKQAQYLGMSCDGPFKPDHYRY

[6] = tested on: Vero; test: Effective concentration required to inhibit respiratory synaptial (RSV) virus-induced cytopathicity by 50% in Vero cell lines; type: functional, cell-based; details: Chlorocebus sabaeus
[7] = tested on: E6SM; test: Effective concentration required to inhibit Herpes simplex virus-1 (HSV-1) induced cytopathicity by 50% in E6SM cell lines; type: functional, cell-based; details: Homo sapiens
[8] = tested on: Vero; test: Effective concentration required to inhibit PuntaToro virus-induced cytopathicity by 50% in Vero cell lines; type: functional, cell-based; details: Chlorocebus sabaeus
[9] = tested on: E6SM; test: Effective concentration required to inhibit vesicular stomatitis virus(VSV) -induced cytopathicity by 50% in E6SM cell lines; type: functional, cell-based; details: Homo sapiens
[10] = target: T1, Adenosylhomocysteinase; remark: listed apart in the source
Target sequence in this assay (P23526 2-432 limits assumed): as above

[11] = tested on: HEL; test: Effective concentration required to inhibit cytomegalo virus(CMV) -induced cytopathicity by 50% in AD-169 strain HEL cell lines; type: functional, cell-based; details: Homo sapiens
[12] = tested on: HeLa; test: Minimum inhibitory concentration required to elicit microscopically visible cell morphology in HeLa cell lines; type: functional; details: Homo sapiens
[13] = tested on: HEL; test: Effective concentration required to inhibit thymidine kinase (TK+) Varicella-Zoster virus-induced cytopathicity by 50% in YS strain HEL cell lines; type: functional, cell-based; details: Homo sapiens
[14] = tested on: Vero; test: Effective concentration required to inhibit parainfluenza-3 virus-induced cytopathicity by 50% in Vero cell lines; type: functional, cell-based; details: Chlorocebus sabaeus
[15] = half life of enzyme inactivation at 15 uM; type: functional
Procedure, shortened: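 Recombinant human placental AdoHcy hydrolase was preincubated with inhibitor (5-40 µM range) in assay buffer at 37 °C. Residual activity was read at set times in the synthetic direction: [8-14C]-AdoHcy formation from 10 µM [8-14C]-Ado plus 5 mM D,L-Hcy, in 20 mM K phosphate pH 7.5, 1 mg/mL BSA, 1 mM EDTA, for 10 min at 37 °C. HCl stopped the reaction, and products were separated on Cellex P.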

[16] = tested on: E6SM; test: Minimum inhibitory concentration required to elicit microscopically visible cell morphology in E6SM cell lines; type: functional; details: Homo sapiens
[17] = tested on: Vero; test: Effective concentration required to inhibit reovirus-induced cytopathicity by 50% in Vero cell lines; type: functional, cell-based; details: Chlorocebus sabaeus
[18] = target: T1, Adenosylhomocysteinase; remark: listed apart in the source
Target sequence in this assay (P23526 2-432 limits assumed): as above

[19] = tested on: HEL; test: Effective concentration required to inhibit Thymidine kinase deficient (TK-) Varicella-Zoster virus-induced cytopathicity by 50% in YS/R strain HEL cell lines; type: functional, cell-based; details: Homo sapiens
[20] = tested on: Vero; test: Effective concentration required to inhibit Sindbis virus-induced cytopathicity by 50% in Vero cell lines; type: functional, cell-based; details: Chlorocebus sabaeus
[21] = tested on: E6SM; test: Effective concentration required to inhibit Herpes simplex virus-1(HSV-1) / […] kinase deficient (TK-)B2006 / VMW1837 induced cytopathicity by 50% in E6SM cell lines; type: functional, cell-based; details: Homo sapiens
[22] = tested on: HeLa; test: Effective concentration required to inhibit respiratory synaptial(RSV) virus-induced cytopathicity by 50% in HeLa cell lines; type: functional, cell-based; details: Homo sapiens
[23] = tested on: E6SM; test: Effective concentration required to inhibit Vaccinia virus-induced cytopathicity by 50% in E6SM cell lines; type: functional, cell-based; details: Homo sapiens
[24] = tested on: HEL; test: Effective concentration required to inhibit cytomegalo virus-induced cytopathicity by 50% in Davis-169 strain HEL cell lines; type: functional, cell-based; details: Homo sapiens
[25] = tested on: E6SM; test: Effective concentration required to inhibit Herpes simplex virus-2 (HSV-2) induced cytopathicity by 50% in E6SM cell lines; type: functional, cell-based; details: Homo sapiens
[26] = tested on: HEL; test: Effective concentration required to inhibit thymidine kinase (TK+) Varicella-Zoster virus-induced cytopathicity by 50% in OKA strain HEL cell lines; type: functional, cell-based; details: Homo sapiens
[27] = tested on: Vero; test: Effective concentration required to inhibit Tacaribe virus-induced cytopathicity by 50% Vero cell lines; type: functional, cell-based; details: Chlorocebus sabaeus
[28] = tested on: HeLa; test: Effective concentration required to inhibit vesicular stomatitis virus (VSV)-induced cytopathicity by 50% in HeLa cell lines; type: functional, cell-based; details: Homo sapiens
[29] = tested on: HEL; test: Effective concentration required to inhibit Thymidine kinase deficient (TK-) Varicella-Zoster virus-induced cytopathicity by 50% in 07/01 strain HEL cell lines; type: functional, cell-based; details: Homo sapiens
[30] = tested on: HEL; test: Effective concentration required to inhibit cytomegalo virus-induced cytopathicity by 50% in AD-169 strain HEL cell lines; type: functional, cell-based; details: Homo sapiens
[31] = tested on: Vero; test: Minimum inhibitory concentration required to elicit microscopically visible cell morphology in Vero cell lines; type: functional; details: Chlorocebus sabaeus
[32] = tested on: HeLa; test: Effective concentration required to inhibit respiratory synaptial (RSV) virus-induced cytopathicity by 50% in HeLa cell lines; type: functional, cell-based; details: Homo sapiens
[33] = tested on: Vero; test: Effective concentration required to inhibit Punta Toro virus-induced cytopathicity by 50% in Vero cell lines; type: functional, cell-based; details: Chlorocebus sabaeus

C#CCSC[C@H]1OC(n2cnc3c(N)ncnc32)[C@H](O)[C@@H]1O (stereo partly drawn) showed a pEC50 [1] of under 3.92, a pKi [2] of 4.35 and a pEC50 [3] of under 3.70. For the same molecule, the MIC [4] was over 200 µM, the NADH content [5] was 1 and the pEC50 [6] was under 3.60. For the same molecule, the pEC50 [7] was under 3.60, the pEC50 [8] was under 3.92 and the pEC50 [9] was under 3.60. For the same molecule, the NAD+ content [10] was 0, the pEC50 [11] was under 3.70 and the MIC [12] was 1240 µM (≈ 398 µg/mL). It also gave a pEC50 [13] of under 3.70, a pEC50 [14] of under 3.92 and a T1/2 [15] of 19 min. It also gave an MIC [16] of 1240 µM (≈ 398 µg/mL), a pEC50 [17] of under 3.92 and a K inact [18] of 0.0074 min⁻¹. The pEC50 [19] was 3.90, the pEC50 [20] was under 4.40 and the pEC50 [21] was under 3.60. For the same molecule, the pEC50 [22] was under 3.60, the pEC50 [23] was under 3.60 and the pEC50 [24] was under 3.70. It also gave a pEC50 [25] of under 3.60, a pEC50 [26] of under 3.70 and a pEC50 [27] of under 3.70. The pEC50 [28] was under 3.60 and the pEC50 [29] was 3.81.

With CC#CSC[C@H]1OC(n2cnc3c(N)ncnc32)[C@H](O)[C@@H]1O (stereo partly drawn) the pEC50 [1] was under 3.92, the pKi [2] was 4.80 and the pEC50 [3] was under 3.70. The MIC [4] was over 200 µM, the NADH content [5] was 0.32 and the pEC50 [6] was under 2.91. It also gave a pEC50 [7] of 3.60, a pEC50 [8] of under 3.92 and a pEC50 [9] of under 3.60. The NAD+ content [10] was 0.68, the pEC50 [30] was under 3.70 and the MIC [12] was over 1240 µM. The pEC50 [13] was under 3.70, the pEC50 [14] was under 3.92 and the T1/2 [15] was 7 min. The MIC [16] was 1240 µM (≈ 398 µg/mL), the pEC50 [17] was under 3.92 and the K inact [18] was 0.062 min⁻¹. For the same molecule, the pEC50 [19] was 3.70, the pEC50 [20] was under 4.40 and the pEC50 [21] was under 3.60. It also gave a pEC50 [22] of under 3.60, a pEC50 [23] of 4.31 and a pEC50 [24] of under 3.70. For the same molecule, the pEC50 [25] was 3.21, the pEC50 [26] was under 3.70 and the pEC50 [27] was under 3.70. The pEC50 [28] was under 2.91 and the pEC50 [29] was 3.70.

For Nc1nc2c(ncn2COCCO)c(=O)[nH]1 [ACYCLOVIR], the MIC [4] was over 150 µM, the pEC50 [13] was 5.39 and the pEC50 [19] was 4.20. The pEC50 [26] was 5.34 and the pEC50 [29] was 4.39.

For C=C=CSC[C@H]1OC(n2cnc3c(N)ncnc32)[C@H](O)[C@@H]1O (stereo partly drawn), the pEC50 [1] was under 3.22, the pKi [2] was 4.80 and the pEC50 [3] was under 3.70. For the same molecule, the MIC [4] was over 200 µM, the NADH content [5] was 0.3 and the pEC50 [6] was under 3.60. For the same molecule, the pEC50 [7] was 3.60, the pEC50 [8] was under 3.21 and the pEC50 [9] was under 3.60. For the same molecule, the NAD+ content [10] was 0.7, the pEC50 [30] was under 3.70 and the MIC [12] was 1240 µM (≈ 398 µg/mL). The pEC50 [13] was under 3.70, the pEC50 [14] was under 3.21 and the T1/2 [15] was 7 min. The MIC [16] was 1240 µM (≈ 398 µg/mL), the pEC50 [17] was under 3.42 and the K inact [18] was 0.12 min⁻¹. The pEC50 [19] was under 3.70, the pEC50 [20] was under 3.70 and the pEC50 [21] was 3.82. It also gave a pEC50 [22] of under 3.60, a pEC50 [23] of 5.72 and a pEC50 [24] of under 3.70. It also gave a pEC50 [25] of under 3.60, a pEC50 [26] of under 3.70 and a pEC50 [27] of under 3.70. For the same molecule, the pEC50 [28] was under 3.60 and the pEC50 [29] was 4.06.

With Nc1nc2c(ncn2COC(CO)CO)c(=O)[nH]1 [GANCICLOVIR] the MIC [4] was over 150 µM, the pEC50 [7] was 8.92 and the pEC50 [30] was 5.11. It also gave an MIC [16] of over 1600 µM, a pEC50 [23] of under 4.00 and a pEC50 [24] of 4.93. It also gave a pEC50 [25] of 8.92 and a pEC50 [28] of under 4.00.

Work on Nc1ncnc2c1ncn2C[C@H](O)CO [(S)-DHPA] yielded a pEC50 [1] of 3.64, a pEC50 [6] of under 2.70 and an MIC [12] of over 2000 µM. The pEC50 [14] was 3.64, the pEC50 [17] was 4.35 and the MIC [31] was over 2000 µM. For the same molecule, the pEC50 [32] was 2.70, the pEC50 [33] was under 2.70 and the pEC50 [28] was 3.64.

Molecule NC(=O)c1ncn([C@@H]2O[C@H](CO)[C@@H](O)[C@H]2O)n1 [RIBAVIRIN] has a pEC50 [1] of under 3.49, a pEC50 [6] of under 2.80 and a pEC50 [7] of 3.49. The pEC50 [8] was 4.40, the pEC50 [9] was 4.40 and the MIC [12] was over 1600 µM. It also gave a pEC50 [14] of 3.71, an MIC [16] of over 1600 µM and a pEC50 [17] of 4.40. The pEC50 [21] was 8.30, the pEC50 [22] was 5.82 and the pEC50 [23] was 4.19. It also gave a pEC50 [25] of 3.49 and a pEC50 [28] of 3.00.
